Reference: ChEMBL document CHEMBL1255409, “In vitro activity of ceftaroline against 623 diverse strains of anaerobic bacteria” (2010)

Columns and labels:
Type in all cases: functional
Bacteroides fragilis = assay: Antimicrobial activity against Bacteroides fragilis spp. under anaerobic conditions after 44 hrs by CLSI-M11-47 protocol based agar dilution method
Procedure, shortened: (§1)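 Reference agar dilution per CLSI M11-A7 with plates made on test day. Clinical isolates were stored at −70°C in 20% skim milk, subcultured twice, and 48-h cell paste was suspended in brucella broth to 0.5 McFarland. About 10^5 CFU/spot was applied with a Steers replicator. Plates were incubated 44 h at 37°C anaerobically. MIC was the lowest concentration giving complete inhibition or marked growth reduction versus the drug-free control.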

[1] = tested on: Parabacteroides distasonis; assay: Antimicrobial activity against Bacteroides distasonis under anaerobic conditions after 44 hrs by CLSI-M11-47 protocol based agar dilution method; procedure, shortened: as §1
Prevotella bivia = assay: Antimicrobial activity against Prevotella bivia under anaerobic conditions after 44 hrs by CLSI-M11-47 protocol based agar dilution method
Procedure, shortened: (§2)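 Clinical isolates were stored at −70°C in 20% skim milk and identified phenotypically or by partial 16S rRNA sequencing. Each strain was subcultured twice from frozen stock. Cell paste from 48-h cultures was suspended in brucella broth to a 0.5 McFarland standard. About 10^5 CFU per spot were applied by Steers replicator to agar dilution plates prepared on the day of testing. Plates were incubated 44 h at 37°C in an anaerobic chamber. MIC was taken as the lowest concentration giving complete inhibition or marked reduction of growth versus the drug-free control.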

Prevotella buccae = assay: Antimicrobial activity against Prevotella buccae under anaerobic conditions after 44 hrs by CLSI-M11-47 protocol based agar dilution method; details: Segatella buccae; procedure, shortened: as §2
Prevotella intermedia = assay: Antimicrobial activity against Prevotella intermedia under anaerobic conditions after 44 hrs by CLSI-M11-47 protocol based agar dilution method; procedure, shortened: as §2
Prevotella denticola = assay: Antimicrobial activity against Prevotella denticola under anaerobic conditions after 44 hrs by CLSI-M11-47 protocol based agar dilution method; procedure, shortened: as §2
Prevotella tannerae = assay: Antimicrobial activity against Prevotella tannerae under anaerobic conditions after 44 hrs by CLSI-M11-47 protocol based agar dilution method; details: Alloprevotella tannerae; procedure, shortened: as §2
Fusobacterium nucleatum = assay: Antimicrobial activity against Fusobacterium nucleatum under anaerobic conditions after 44 hrs by CLSI-M11-47 protocol based agar dilution method; procedure, shortened: as §2
Fusobacterium varium = assay: Antimicrobial activity against Fusobacterium varium under anaerobic conditions after 44 hrs by CLSI-M11-47 protocol based agar dilution method; procedure, shortened: as §2
Veillonella = assay: Antimicrobial activity against Veillonella spp. under anaerobic conditions after 44 hrs by CLSI-M11-47 protocol based agar dilution method; procedure, shortened: as §2
Anaerococcus prevotii = assay: Antimicrobial activity against Anaerococcus prevotii under anaerobic conditions after 44 hrs by CLSI-M11-47 protocol based agar dilution method; procedure, shortened: as §1
Parvimonas micra = assay: Antimicrobial activity against Parvimonas micra under anaerobic conditions after 44 hrs by CLSI-M11-47 protocol based agar dilution method; procedure, shortened: as §2
[2] = tested on: Peptostreptococcus anaerobius; assay: Antimicrobial activity against Peptostreptococcus anaerobius under anaerobic conditions after 44 hrs by CLSI-M11-47 protocol based agar dilution method; procedure, shortened: as §2
[3] = tested on: Peptostreptococcus stomatis; assay: Antimicrobial activity against Peptostreptococcus stomatis under anaerobic conditions after 44 hrs by CLSI-M11-47 protocol based agar dilution method; procedure, shortened: as §2
Anaerococcus murdochii = assay: Antimicrobial activity against Anaerococcus murdochii under anaerobic conditions after 44 hrs by CLSI-M11-47 protocol based agar dilution method; procedure, shortened: as §1
Gemella sanguinis = assay: Antimicrobial activity against Gemella sanguinis under anaerobic conditions after 44 hrs by CLSI-M11-47 protocol based agar dilution method; procedure, shortened: as §2
Peptoniphilus harei = assay: Antimicrobial activity against Peptoniphilus harei under anaerobic conditions after 44 hrs by CLSI-M11-47 protocol based agar dilution method; procedure, shortened: as §2
Peptoniphilus lacrimalis = assay: Antimicrobial activity against Peptoniphilus lacrimalis under anaerobic conditions after 44 hrs by CLSI-M11-47 protocol based agar dilution method; procedure, shortened: as §2
Schaalia odontolytica = assay: Antimicrobial activity against Actinomyces odontolyticus under anaerobic conditions after 44 hrs by CLSI-M11-47 protocol based agar dilution method; procedure, shortened: as §1
Propionibacterium avidum = assay: Antimicrobial activity against Propionibacterium avidum under anaerobic conditions after 44 hrs by CLSI-M11-47 protocol based agar dilution method; details: Cutibacterium avidum; procedure, shortened: as §2
Eubacterium contortum = assay: Antimicrobial activity against Eubacterium contortum under anaerobic conditions after 44 hrs by CLSI-M11-47 protocol based agar dilution method; details: Faecalicatena contorta; procedure, shortened: as §1
Eubacterium cylindroides = assay: Antimicrobial activity against Eubacterium cylindroides under anaerobic conditions after 44 hrs by CLSI-M11-47 protocol based agar dilution method; details: Faecalitalea cylindroides; procedure, shortened: as §1
Eubacterium saburreum = assay: Antimicrobial activity against Eubacterium saburreum under anaerobic conditions after 44 hrs by CLSI-M11-47 protocol based agar dilution method; details: Lachnoanaerobaculum saburreum; procedure, shortened: as §1
Solobacterium moorei = assay: Antimicrobial activity against Solobacterium moorei under anaerobic conditions after 44 hrs by CLSI-M11-47 protocol based agar dilution method; procedure, shortened: as §2
Lacticaseibacillus casei = assay: Antimicrobial activity against Lactobacillus casei under anaerobic conditions after 44 hrs by CLSI-M11-47 protocol based agar dilution method; procedure, shortened: as §2
Clostridium perfringens = assay: Antimicrobial activity against Clostridium perfringens under anaerobic conditions after 44 hrs by CLSI-M11-47 protocol based agar dilution method
Thomasclavelia ramosa = assay: Antimicrobial activity against Clostridium ramosum under anaerobic conditions after 44 hrs by CLSI-M11-47 protocol based agar dilution method; procedure, shortened: as §1
[Clostridium] innocuum = Antimicrobial activity against Clostridium […] under anaerobic conditions after 44 hrs by CLSI-M11-47 protocol based agar dilution method; procedure, shortened: as §1
Clostridium glycolicum = assay: Antimicrobial activity against Clostridium glycolicum under anaerobic conditions after 44 hrs by CLSI-M11-47 protocol based agar dilution method; details: Terrisporobacter glycolicus; procedure, shortened: as §1
[4] = tested on: Paeniclostridium sordellii; assay: Antimicrobial activity against Clostridium sordellii under anaerobic conditions after 44 hrs by CLSI-M11-47 protocol based agar dilution method; details: Paraclostridium sordellii; procedure, shortened: as §1
Lacrimispora sphenoides = assay: Antimicrobial activity against Clostridium sphenoides under anaerobic conditions after 44 hrs by CLSI-M11-47 protocol based agar dilution method; procedure, shortened: as §1
Clostridium symbiosum = assay: Antimicrobial activity against Clostridium symbiosum under anaerobic conditions after 44 hrs by CLSI-M11-47 protocol based agar dilution method; procedure, shortened: as §1

CO/N=C(\C(=O)N[C@@H]1C(=O)N2C(C(=O)O)=C(CSc3nc(=O)c(O)nn3C)CS[C@H]12)c1csc(N)n1 [CEFTRIAXONE]
64 µg/mL: MIC90 (Prevotella buccae) | MIC90 (Lacticaseibacillus casei) | MIC90 (Clostridium glycolicum) | MIC90 [4] | MIC90 (Lacrimispora sphenoides) | MIC90 (Clostridium symbiosum)
> 64 µg/mL: MIC50 (Bacteroides fragilis) | MIC90 (Bacteroides fragilis) | MIC50 [1] | MIC90 [1] | MIC90 (Prevotella bivia)
8 µg/mL: MIC90 (Prevotella denticola) | MIC90 (Prevotella tannerae) | MIC90 (Fusobacterium varium) | MIC90 (Veillonella) | MIC90 [2] | MIC90 [3] | MIC50 ([Clostridium] innocuum)
0.125 µg/mL: MIC50 (Fusobacterium nucleatum) | MIC50 (Schaalia odontolytica)
1 µg/mL: MIC50 (Prevotella intermedia) | MIC50 (Prevotella denticola) | MIC50 (Prevotella tannerae) | MIC50 (Fusobacterium varium) | MIC90 (Parvimonas micra)
0.5 µg/mL: MIC90 (Fusobacterium nucleatum) | MIC90 (Anaerococcus prevotii) | MIC50 (Parvimonas micra) | MIC90 (Schaalia odontolytica) | MIC90 (Propionibacterium avidum) | MIC50 (Eubacterium contortum) | MIC50 (Eubacterium cylindroides) | MIC50 (Eubacterium saburreum) | MIC50 (Solobacterium moorei) | MIC50 (Clostridium perfringens) | MIC90 (Thomasclavelia ramosa)
32 µg/mL: MIC50 (Lacticaseibacillus casei)
0.25 µg/mL: MIC50 (Prevotella buccae) | MIC50 (Anaerococcus prevotii) | MIC50 (Anaerococcus murdochii) | MIC50 (Gemella sanguinis) | MIC50 (Peptoniphilus harei) | MIC50 (Peptoniphilus lacrimalis) | MIC50 (Propionibacterium avidum) | MIC50 (Thomasclavelia ramosa)
16 µg/mL: MIC90 (Prevotella intermedia) | MIC90 (Anaerococcus murdochii) | MIC90 (Gemella sanguinis) | MIC90 (Peptoniphilus harei) | MIC90 (Peptoniphilus lacrimalis) | MIC90 ([Clostridium] innocuum)
2 µg/mL: MIC50 (Prevotella bivia) | MIC50 [2] | MIC50 [3] | MIC90 (Eubacterium contortum) | MIC90 (Eubacterium cylindroides) | MIC90 (Eubacterium saburreum) | MIC90 (Solobacterium moorei) | MIC90 (Clostridium perfringens) | MIC50 (Clostridium glycolicum) | MIC50 [4] | MIC50 (Lacrimispora sphenoides) | MIC50 (Clostridium symbiosum)
4 µg/mL: MIC50 (Veillonella)
